This note sets out measurements from the array DNA melting data of Ke et al. (doi:10.1101/2024.01.08.574731).

Series [1] is described as follows: folding enthalpy; higher = less favourable; fluorescence melt of hairpins on a sequencing array, two-state fit. Particulars: sodium 0.088 M. In a few lines:
(§1)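 Bootstrapped two-state fits yielded melting temperature and folding enthalpy for library hairpins. Cy3 fluorescence, with annealed Cy3 and quencher oligos, was imaged on a sequenced MiSeq flow cell in 50 mM Na-HEPES pH 8.0, 25 mM NaCl in 2.5 °C steps up to 60 °C, and normalised to pre-quench Cy3 and to control constructs. Four replicates were combined by inverse variance, and fitted temperatures were raised by 9.35 °C to match UV melts.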

Series [2] can be described thus: melting temperature; fluorescence melt of hairpins on a sequencing array, two-state fit, raised by 9.35 °C to match UV melts. Particulars: sodium 0.088 M. In a few lines: as §1

On to GGTTGCGAAAGCAGAACC ((((((....)))..))), for which the folding enthalpy in series [1] was -19.8 kcal/mol. Moreover, the Tm in series [2] amounted to 47.5 °C.

As for GGTTGCGAAAGCAGACC ((((((....))).))), the folding enthalpy in series [1] is -27.2 kcal/mol. Further, the Tm in series [2] came to 51 °C.

Regarding GGTTGCTCGAAAGAGACC (((..(((....)))))), the folding enthalpy in series [1] is -13.4 kcal/mol. In addition, in series [2], the Tm came out at 29.6 °C.

In the case of GGTTGGCGAAAGCCCACC (((.(((....))).))), in series [1], the folding enthalpy is -25.8 kcal/mol. For the same sequence, in series [2], the Tm was 51.4 °C.

For the sequence GGTTGGGAAACCAACC ((((((....)))))), in series [1], the folding enthalpy was -42.9 kcal/mol. The Tm in series [2] worked out at 60.4 °C.

For GGTTGGGCGAAAGCCACC (((..(((....)))))), in series [1], the folding enthalpy is -12.7 kcal/mol. In addition, the Tm in series [2] came to 39.8 °C.

Take GGTTGGGGAAACCCAGTC (..((((....))))..): in series [1], the folding enthalpy was -8.72 kcal/mol. Further, the Tm in series [2] was 30.4 °C.

GGTTGGGGAAACCTAACC ((((.((....)).)))): the folding enthalpy in series [1] was -32.4 kcal/mol. The Tm in series [2] came to 48 °C.

In the case of GGTTGGGGAAACCTGACC (((..((....))..))), the folding enthalpy in series [1] was -22.5 kcal/mol. Moreover, the Tm in series [2] came to 44.1 °C.

As for GGTTGTCGAAAGACACC (((.(((....)))))), the folding enthalpy in series [1] is -25.9 kcal/mol. Moreover, in series [2], the Tm was found to be 53.1 °C.

In the case of GGTTGTGGAAACACGACC (((.(((....))).))), in series [1], the folding enthalpy was -43.2 kcal/mol. Besides, the Tm in series [2] stood at 54.5 °C.

For GGTTGTGGAAACACGATC (.(.(((....))).).), the folding enthalpy in series [1] is -21.9 kcal/mol. Moreover, in series [2], the Tm came out at 34 °C.

Regarding GGTTGTGGAAACATAACC ((((.((....)).)))), the folding enthalpy in series [1] was -37 kcal/mol. Also, the Tm in series [2] was 45.9 °C.

In the case of GGTTGTGGAAACGCAACC (((((.(....).))))), the folding enthalpy in series [1] is -40.7 kcal/mol. The Tm in series [2] was 54 °C.

GGTTTACGAAAGTAACC (((.(((....)))))): the folding enthalpy in series [1] was -20.6 kcal/mol. Also, in series [2], the Tm turned out to be 44.2 °C.

In the case of GGTTTAGAAATAAACC ((((((....)))))), the folding enthalpy in series [1] was -29.2 kcal/mol. The Tm in series [2] stood at 45.3 °C.

As for GGTTTAGGAAACTAAATC (.(((((....))))).), the folding enthalpy in series [1] was -22.2 kcal/mol. Also, the Tm in series [2] was found to be 35.5 °C.

With GGTTTAGGAAACTAAGCC ((.((((....)))).)), the folding enthalpy in series [1] is -27.6 kcal/mol. Further, the Tm in series [2] worked out at 39.8 °C.

On to GGTTTCCGAAAGGAACC (((.(((....)))))), for which, in series [1], the folding enthalpy is -19.8 kcal/mol. Moreover, in series [2], the Tm turned out to be 51.8 °C.

On to GGTTTCCGAAAGGACACC (((.(((....))).))), for which the folding enthalpy in series [1] was -39 kcal/mol. Also, the Tm in series [2] is 49 °C.

Turning to GGTTTCGAAAGAAAACC ((((((....))).))), the folding enthalpy in series [1] was -25.7 kcal/mol. In addition, the Tm in series [2] came to 46.4 °C.

As to GGTTTCGAAAGAAGGACC ((((((....)))..))), the folding enthalpy in series [1] is -15.5 kcal/mol. In series [2], the Tm came to 29.1 °C.

For the sequence GGTTTCGGAAACGAAATC (.(((((....))))).), the folding enthalpy in series [1] was -25.1 kcal/mol. Moreover, the Tm in series [2] turned out to be 48 °C.

For the sequence GGTTTCGGAAACGAAGTC (..((((....))))..), in series [1], the folding enthalpy was -10.3 kcal/mol. For the same sequence, the Tm in series [2] was 26.4 °C.

With GGTTTGCCGAAAGGCACC (((..(((....)))))), in series [1], the folding enthalpy is -8.06 kcal/mol. Moreover, in series [2], the Tm came to 30.7 °C.

With GGTTTGGGAAACCAAATC (.(((((....))))).), the folding enthalpy in series [1] is -31.1 kcal/mol. In addition, the Tm in series [2] was determined as 44.5 °C.

For GGTTTGGGAAACCAAGTC (..((((....))))..), the folding enthalpy in series [1] was -15.4 kcal/mol. The Tm in series [2] amounted to 28.1 °C.

Regarding GGTTTGGGAAACCAGATC (.(.(((....))).).), in series [1], the folding enthalpy is -10.3 kcal/mol. Also, the Tm in series [2] was 30 °C.

Take GGTTTGGGAAACCGAATC (.((.((....)).)).): in series [1], the folding enthalpy is -20.2 kcal/mol. For the same sequence, in series [2], the Tm was determined as 35.3 °C.

Regarding GGTTTGGGAAACTGAACC ((((..(....)..)))), the folding enthalpy in series [1] was -29.2 kcal/mol. Moreover, in series [2], the Tm worked out at 35.1 °C.

Turning to GGTTTTACGAAAGTAACC (((..(((....)))))), the folding enthalpy in series [1] is -11.8 kcal/mol. Moreover, the Tm in series [2] amounted to 31.7 °C.

Regarding GGTTTTGGAAACAAGACC (((.(((....))).))), in series [1], the folding enthalpy is -31.6 kcal/mol. Besides, the Tm in series [2] came to 42.8 °C.

In the case of GTAAAACGAAAGTTGTAC (((.(((....))).))), the folding enthalpy in series [1] is -20.4 kcal/mol. Besides, in series [2], the Tm was 35.3 °C.

As to GTAAACACGAAAGTGTAC (((..(((....)))))), in series [1], the folding enthalpy was -11.7 kcal/mol. In series [2], the Tm was 31.2 °C.

Turning to GTAAACCGAAAGGTATAC (((.(((....))).))), the folding enthalpy in series [1] was -25.1 kcal/mol. In addition, the Tm in series [2] was 40.5 °C.

With GTAAACCGAAAGGTGTAC (((.(((....))).))), the folding enthalpy in series [1] was -23.3 kcal/mol. For the same sequence, the Tm in series [2] is 46.2 °C.

With GTAAACGGAAACGCTTAC ((((.((....)).)))), the folding enthalpy in series [1] is -29.5 kcal/mol. For the same sequence, the Tm in series [2] stood at 37.1 °C.
